Test results: ChEMBL document CHEMBL1127060 (1993)
Calls of active or inactive are those of the source. The rule behind the calls is not given here.

Columns and labels:
[1] = species: Oryctolagus cuniculus; assay: Tested for relaxation of carbachol-contracted rabbit mesenteric artery at 37 degree C; Significantly less potent than 2MeSATP; assay type: functional
[2] = species: Cavia porcellus; assay: Tested for contraction of guinea pig vas deferens at 37 degree C; Not active; assay type: functional
[3] = species: Oryctolagus cuniculus; assay: Tested for contraction of rabbit saphenous artery produced by 1 uM alpha,beta-MeATP at 37 degree C; Not active; assay type: functional
[4] = species: Oryctolagus cuniculus; assay: Tested for relaxation of carbachol-contracted rabbit mesenteric artery at 37 degree C; Not active; assay type: functional
[5] = species: Cavia porcellus; assay: Tested for relaxation of carbachol-contracted guinea pig taenia coli at 37 degree C; Potency equal to ATP; assay type: functional
[6] = species: Cavia porcellus; assay: Tested for contraction of guinea pig isolated urinary bladder detrusor muscle by 1 uM alpha,beta-MeATP at 37 degree C; Not active; assay type: functional; details: Muscle tissue
[7] = Agonism at turkey erythrocyte P2Y receptor.; assay type: functional, Meleagris gallopavo
How it was run: (§1)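 Turkey erythrocytes labeled 18–24 h at 37 °C with 2-[3H]myo-inositol in inositol-free DMEM; ghosts made by hypotonic lysis (5 mM Na phosphate pH 7.4, 5 mM MgCl2, 1 mM EGTA). PLC assay: ~175 μg protein ghosts, 1 μM GTPγS, Hepes pH 7.0 medium with 424 μM CaCl2, 2 mM EGTA; 5 min, 30 °C; total [3H]inositol phosphates by anion exchange; K0.5 averaged from 3–8 curves.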

[8] = species: Oryctolagus cuniculus; assay: Tested for relaxation of carbachol-contracted rabbit aorta at 37 degree C; Significantly more potent than 2MeSATP; assay type: functional
[9] = species: Oryctolagus cuniculus; assay: Tested for relaxation of carbachol-contracted rabbit mesenteric artery at 37 degree C; Significantly more potent than 2MeSATP; assay type: functional
[10] = species: Cavia porcellus; assay: Tested for contraction of guinea pig isolated urinary bladder detrusor muscle at 37 degree C; Significantly more potent than ATP; assay type: functional; details: Muscle tissue
[11] = species: Cavia porcellus; assay: Tested for contraction of guinea pig vas deferens at 37 degree C; Significantly more potent than ATP; assay type: functional
[12] = species: Cavia porcellus; assay: Tested for relaxation of carbachol-contracted guinea pig taenia coli at 37 degree C; Significantly more potent than ATP; assay type: functional
[13] = species: Cavia porcellus; assay: Tested for relaxation of carbachol-contracted guinea pig taenia coli at 37 degree C; Significantly less potent than ATP; assay type: functional
[14] = species: Oryctolagus cuniculus; assay: Tested for relaxation of carbachol-contracted rabbit aorta at 37 degree C; Not active; assay type: functional
[15] = species: Cavia porcellus; assay: Tested for contraction of guinea pig isolated urinary bladder detrusor muscle at 37 degree C; Not active; assay type: functional; details: Muscle tissue
[16] = species: Oryctolagus cuniculus; assay: Tested for contraction of rabbit saphenous artery produced by 1 uM alpha,beta-MeATP at 37 degree C; assay type: functional
[17] = species: Oryctolagus cuniculus; assay: Tested for relaxation of carbachol-contracted rabbit mesenteric artery at 37 degree C; Less potent or equal to 2MeSATP; assay type: functional
[18] = system: Meleagris gallopavo; assay: Tested for stimulation of production of inositol phosphate in turkey erythrocyte membrane; Not active; assay type: functional; how it was run: as §1
[19] = species: Oryctolagus cuniculus; assay: Tested for relaxation of carbachol-contracted rabbit aorta at 37 degree C; Potency equal to 2MeSATP; assay type: functional
[20] = species: Cavia porcellus; assay: Tested for contraction of guinea pig isolated urinary bladder detrusor muscle at 37 degree C; 100 times more potent than ATP; assay type: functional; details: Muscle tissue
[21] = species: Cavia porcellus; assay: Tested for contraction of guinea pig isolated urinary bladder detrusor muscle at 37 degree C; Less potent than or equal to ATP; assay type: functional; details: Muscle tissue
[22] = species: Cavia porcellus; assay: Tested for contraction of guinea pig isolated urinary bladder detrusor muscle at 37 degree C; Potency equal to ATP; assay type: functional; details: Muscle tissue
[23] = species: Cavia porcellus; assay: Tested for contraction of guinea pig vas deferens at 37 degree C; More potent than or equal to ATP; assay type: functional
[24] = species: Cavia porcellus; assay: Tested for contraction of guinea pig vas deferens at 37 degree C; Less potent than or equal to ATP; assay type: functional
[25] = species: Oryctolagus cuniculus; assay: Tested for relaxation of carbachol-contracted rabbit aorta at 37 degree C; More potent or equal to 2MeSATP; assay type: functional

## CNc1ncnc2c1ncn2[C@@H]1O[C@H](COP(=O)(O)OP(=O)(O)OP(=O)(O)O)[C@@H](O)[C@H]1O
[1]
  Relative activity: Partially active
[2]
  Relative activity: inactive
[3]
  Relative activity: inactive
[4]
  Relative activity: inactive
[5]
  Relative activity: 5.8
[6]
  Relative activity: inactive
[7]
  K 0.5: 19000 nM

## CSc1nc(N)c2ncn([C@@H]3O[C@H](COP(=O)(O)OP(=O)(O)O)[C@@H](O)[C@H]3O)c2n1
[8]
  Relative activity: Active
[9]
  Relative activity: Active
[7]
  K 0.5: 6 nM

## Nc1nc(SCCc2ccccc2)nc2c1ncn2C1O[C@H](COP(=O)(O)OP(=O)(O)OP(=O)(O)O)[C@@H](O)[C@H]1O (some centres not stated)
[10]
  Relative activity: Active
[8]
  Relative activity: 6.5
[3]
  Relative activity: inactive
[9]
  Relative activity: 6.2
[11]
  Relative activity: Active
[12]
  Relative activity: 7.1
[7]
  K 0.5: 30 nM

## Nc1ccc(CCSc2nc(N)c3ncn([C@@H]4O[C@H](COP(=O)(O)OP(=O)(O)OP(=O)(O)O)[C@@H](O)[C@H]4O)c3n2)cc1
[7]
  K 0.5: 1.53 nM

## C=CCCCCSc1nc(NC)c2ncn(C3O[C@H](COP(=O)(O)O)[C@@H](O)[C@H]3O)c2n1 (some centres not stated)
[13]
  Relative activity: Partially active
[14]
  Relative activity: inactive
[15]
  Relative activity: inactive
[16]
  Relative activity: 6.7%
[2]
  Relative activity: inactive
[4]
  Relative activity: inactive
[7]
  K 0.5: >100000 nM

## Nc1ncnc2c1ncn2[C@@H]1O[C@H](COP(=O)(O)O)[C@@H](O)[C@H]1O [ADENOSINE PHOSPHATE]
[17]
  Relative activity: 5
[13]
  Relative activity: Partially active
[15]
  Relative activity: inactive
[2]
  Relative activity: inactive
[3]
  Relative activity: inactive
[18]
  K 0.5: inactive
[19]
  Relative activity: 4.8

## N#CSCCCCCCCSc1nc(N)c2ncn(C3O[C@H](COP(=O)(O)OP(=O)(O)OP(=O)(O)O)[C@@H](O)[C@H]3O)c2n1 (some centres not stated)
[7]
  K 0.5: 25.9 nM

## N#CCCCCCCSc1nc(N)c2ncn(C3O[C@H](COP(=O)(O)OP(=O)(O)OP(=O)(O)O)[C@@H](O)[C@H]3O)c2n1 (some centres not stated)
[16]
  Relative activity: 9.2%
[8]
  Relative activity: 7
[9]
  Relative activity: 6.9
[11]
  Relative activity: Active
[20]
  Relative activity: Active
[12]
  Relative activity: 8.6
[7]
  K 0.5: 10 nM

## Nc1nc(SCCc2ccc([N+](=O)[O-])cc2)nc2c1ncn2C1O[C@H](COP(=O)(O)OP(=O)(O)OP(=O)(O)O)[C@@H](O)[C@H]1O (some centres not stated)
[16]
  Relative activity: 2.6%
[8]
  Relative activity: 6.2
[9]
  Relative activity: 7
[21]
  Relative activity: Partially active
[11]
  Relative activity: Active
[12]
  Relative activity: 8
[7]
  K 0.5: 12 nM

## Nc1nc(SCCCCCCCS)nc2c1ncn2C1O[C@H](COP(=O)(O)OP(=O)(O)OP(=O)(O)O)[C@@H](O)[C@H]1O (some centres not stated)
[7]
  K 0.5: 773 nM

## CCCCCCSc1nc(N)c2ncn(C3O[C@H](COP(=O)(O)OP(=O)(O)OP(=O)(O)O)[C@@H](O)[C@H]3O)c2n1 (some centres not stated)
[8]
  Relative activity: 6.7
[3]
  Relative activity: inactive
[9]
  Relative activity: 6.7
[22]
  Relative activity: Active
[12]
  Relative activity: 7.5
[23]
  Relative activity: Active
[7]
  K 0.5: 5 nM

## Nc1ncnc2c1ncn2[C@@H]1O[C@H](COP(=O)(O)OP(=O)(O)O)[C@@H](O)[C@H]1O [ADENOSINE DIPHOSPHATE]
[17]
  Relative activity: 5.2
[24]
  Relative activity: Partially active
[3]
  Relative activity: inactive
[25]
  Relative activity: 5.2
[5]
  Relative activity: Active
[22]
  Relative activity: Active
[7]
  K 0.5: 8000 nM
